Source: PubChem
An excerpt weighted towards active compounds, which were near 1.2% of everything screened.
CRFBP-R2 agonist: agonists of human CRF-binding protein/CRF-R2 receptor complex. HEK293 CRF-R2/CRF-BP, calcium dye fluorescence (FLIPR); percent of saturating CRF peptide response. activation, % at 13.2 µM. 0.46% of 350,000 active;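 active means activation of at least 50%, plus an integration ratio under a set limit after plate pattern correction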;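 further: plate controls were neutral control wells without compound for no effect and CRF at EC100 for full effect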
DDE Tn6 FP inh: disrupts Tn6 cyclic peptide binding to fibrin D-Dimer-E complex. AID 720509. 0.21% of 370,000 active. Fibrin DD(E) TRITC-Tn6 fluorescence polarization displacement. inhibition, % at 8.3 µM;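 active means inhibition above a per-campaign cutoff: mean of compounds within control limits plus 3 SD, cut at about 15% in these data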;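 further: 0% = median of all compound wells on the plate and 100% = blocking peptide control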
Target sequence (P02675 whole entry, looked up): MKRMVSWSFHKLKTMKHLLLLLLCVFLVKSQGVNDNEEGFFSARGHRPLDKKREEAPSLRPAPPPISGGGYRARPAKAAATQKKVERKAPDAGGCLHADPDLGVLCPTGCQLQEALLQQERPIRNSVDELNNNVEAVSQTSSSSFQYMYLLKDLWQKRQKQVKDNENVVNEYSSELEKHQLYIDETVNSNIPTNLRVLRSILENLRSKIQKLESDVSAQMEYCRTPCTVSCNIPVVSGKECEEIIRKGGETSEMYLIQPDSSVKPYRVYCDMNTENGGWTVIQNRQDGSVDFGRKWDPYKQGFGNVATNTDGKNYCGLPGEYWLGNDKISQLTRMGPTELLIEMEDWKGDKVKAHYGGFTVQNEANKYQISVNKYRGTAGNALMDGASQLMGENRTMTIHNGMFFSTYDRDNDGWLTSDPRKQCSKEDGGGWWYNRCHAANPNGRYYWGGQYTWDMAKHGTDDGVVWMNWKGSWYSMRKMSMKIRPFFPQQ
Tn7 DDE FP: inhibitors of Tn7 peptide binding to human fibrin DD(E). P02675. FP displacement of FITC-Tn7 peptide from fibrin DD(E); 0% = median of compound wells per plate. inhibition, % at 8.3 µM. 0.13% of 370,000 active. AID 720508;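 active means inhibition above the mean of compounds falling within the control limits plus 3 SD of them, cut at about 14% in these data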;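 further: 0% = plate median of compound wells and 100% = 10 µM Aha-Tn7 peptide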
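Assay system: human fibrin DD(E) protein / Input: 2 µM fibrin DD(E) / Benchmarks: high control of 10 µM Aha-Tn7 peptide / Measured by: fluorescence polarization of the labelled Tn7 tracer / Medium: Tris buffer with calcium and detergent, pH 7.8 / Timing: 10 min compound pre-incubation, 3 h probe incubation at room temperature / Repeats: one replicate per compound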
CRFR2-BP antag: CRF-BP/CRF-R2 complex antagonism. 0.59% of 350,000 active. AID 588475. HEK293 CRF-R2/CRF-BP, CRF-induced calcium fluorescence. inhibition, % at 11.8 µM;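 active means inhibition of the ligand-induced calcium signal above about 50% at the single tested concentration, limit read from the data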
Tn7 DDE conf: confirmation of inhibitors of Tn7 binding to human fibrin DD(E). shares compounds with Tn7 DDE FP. FP displacement of TRITC-Tn7 peptide from DD(E); 0% set at plate's compound-well median. inhibition, % at 8.3 µM. 5% of 460 active. AID 720628;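 active means inhibition above the campaign cutoff, the mean of compounds within control limits plus 3 SD, cut at about 14% in these data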;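 further: 100% = median FP of high control wells holding Aha-Tn7 inhibitor peptide; displacers lower polarization since freed probe rises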
Tn7 DDE ctr: DD(E)-Tn7 binding inhibition, counter-screen; fibrin DD(E), TRITC-Tn7 probe displacement, fluorescence polarization; 3% of 460 active; inhibition, % at 8.3 µM; shares compounds with Tn7 DDE FP;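 active means inhibition above the cutoff, the mean of compounds lying between the control bounds plus 3 SD of those compounds, cut at about 17% in these data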;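 further: 0% = median of compound sample wells and 100% = excess unlabeled Aha-Tn7 peptide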
Numbers without * were called inactive; nt = no result given.

SMILES	CRFBP-R2 agonist	DDE Tn6 FP inh	Tn7 DDE FP	CRFR2-BP antag	others
COc1ccc(C=Cc2ccc3ccccc3n2)c(OC)c1	80*	8	27*	-7	Tn7 DDE conf=6;Tn7 DDE ctr=5
COC(=O)[C@]12C[C@H](CC(=O)NCc3ccccc3)C(=O)N(Cc3cccc4ccccc34)C1=C[C@H](COCc1ccccc1)O[C@@H]2C	nt	-4	-8	nt
Oc1ccc(Cl)cc1/C=C/c1ccc2cccc(O)c2n1	3	-16	4	3
COc1ccccc1NC(=O)c1cc(S(=O)(=O)N2CCCC2)cn1C	-1	4	15*	-19	Tn7 DDE conf=-5;Tn7 DDE ctr=-6
COc1cc([N+](=O)[O-])ccc1NC(=S)NNC(=O)CCC(=O)Nc1ccccc1Cl	-1	5	15*	2	Tn7 DDE conf=7;Tn7 DDE ctr=-1
CCC1CCc2sc(C(=O)Nc3cc(S(=O)(=O)N4CCOCC4)ccc3OC)cc2C1 (stereo not drawn)	nt	-10	-6	nt
C=CCN1C(=O)[C@@H](CC(=O)NCCCN2CCCC2=O)[C@]2(C(=O)OC)CCCCC=C12	nt	0	6	nt
O=C(Cn1c(Cc2ccccc2)nc2ccccc21)NCc1ccc2c(c1)OCO2	-1	-1	15*	43	Tn7 DDE conf=0;Tn7 DDE ctr=-2
CCOc1cc2[nH]c(=O)n(Cc3ccccc3)c(=O)c2cc1OCC	-1	-2	-2	71*
CN(C)/C=C1\C=C2C(=O)c3ccccc3N2C1=O	217*	0	30*	-220	Tn7 DDE conf=53*;Tn7 DDE ctr=24*
O=C1CSC(c2cccc(F)c2)N1c1ccccc1 (stereo not drawn)	0	11	4	12
CC(C)(C)OC(=O)N1CCC(c2cc(=O)n3[nH]cc(C(=O)Nc4ccc(F)c(Cl)c4)c3n2)CC1	0	-7	-7	12
Cc1ccc(C)c(-n2c3nc(=O)[nH]c(=O)c-3cc3cc([N+](=O)[O-])ccc32)c1	61*	3	-1	-130
C=CCN(C)CC#Cc1ccccc1C	nt	12	-6	nt
O=C(NCc1ccc(Cl)cc1)c1ccc(Cn2cc(C(F)(F)F)ccc2=O)cc1	2	-3	49*	9	Tn7 DDE conf=27*;Tn7 DDE ctr=-6
COc1ccccc1C(=O)NC(CCSC)C(=O)NC1CC1 (stereo not drawn)	-1	-2	1	10
CCCCNC(=O)C[C@H]1C[C@@]2(C(=O)OC)C(=C[C@H](C(C)C)O[C@@H]2C2CC2)N(Cc2ccc(Cl)cc2Cl)C1=O	nt	1	3	nt
CC(C)(C)NC(=O)NC(=O)COC(=O)c1ccc(OC(F)(F)F)cc1	-1	3	14*	-8	Tn7 DDE conf=1;Tn7 DDE ctr=-10
O=C1C=CC(O)(c2cc(=O)c3c(O)cc(O)cc3o2)C=C1	-3	0	14*	16	Tn7 DDE conf=5;Tn7 DDE ctr=2
CCOC(=O)[C@H]1[C@H]2COc3ccc(C)cc3[C@@H]2N2C(=O)CN(Cc3ccc(Cl)cc3)C(=O)[C@@]12C	0	-4	2	-5
Cc1ccccc1CN1CCCCC(NC(=O)Nc2ccccc2)C1=O (stereo not drawn)	nt	4	2	nt
Cc1ccc(NC(=S)NNc2ncc(C(F)(F)F)cc2Cl)c(C)c1	-9	7	-1	24
CC(C)CCOc1ccc(C(=O)NCC(c2cccs2)N2CCOCC2)cc1 (stereo not drawn)	0	-4	15*	14	Tn7 DDE conf=2;Tn7 DDE ctr=-1
COc1ccc(S(=O)(=O)N(C)C[C@H]2Oc3c(NC(=O)NC(C)C)cccc3C(=O)N([C@H](C)CO)C[C@@H]2C)cc1	5	4	-1	0
C#CCOc1ccc(/C=C2/C(=O)NN(c3ccc(F)cc3)C2=O)cc1OC	4	-7	5	-85
SMILES	CRFBP-R2 agonist	DDE Tn6 FP inh	Tn7 DDE FP	CRFR2-BP antag	others
CCOCC(=O)Nc1ccc2c(c1)OCCO2	3	-8	0	27
CC1CCN(c2ccc(C(=O)O)cc2NS(=O)(=O)c2ccc(C(C)(C)C)cc2)CC1	nt	-1	-10	nt
COc1ccc(C(=O)NNC(=S)NC(=O)/C=C/c2cccs2)cc1	-3	-9	-3	-4
Cc1ccc(/C(=N\O)c2oc3c(C)c4oc(=O)cc(C)c4cc3c2C)cc1	-1	-8	0	11
CCOc1ccccc1NC(=O)C1CCCCN1S(=O)(=O)c1ccc(F)cc1 (stereo not drawn)	0	2	-6	13
CC1CCN(S(=O)(=O)c2ccc3c(c2)NC(=O)CS3)CC1	1	-11	3	63*
COCCN1CC(=O)N(c2cccc(C)c2C)C(c2ccc(Cl)cc2)C1=O (stereo not drawn)	-3	9	5	56*
CCn1c(=O)c(=O)[nH]c2cc(C(=O)NC3CC3)ccc21	2	5	0	-15
C#CCCC(=O)Nc1sc2c(c1-c1nc3ccccc3s1)CCN(C(C)C)C2	nt	4	16*	nt	Tn7 DDE conf=14*;Tn7 DDE ctr=6
C=C1CC(COc2ccc3c(C)c(Cl)c(=O)oc3c2)(c2ccccc2)OC1=O (stereo not drawn)	1	-5	-2	-52
O=C(NC(Nc1nc2ccc([N+](=O)[O-])cc2s1)(C(F)(F)F)C(F)(F)F)c1cccnc1	57*	1	-9	60*
Cc1cccc(NC(=O)CSCc2cc(=O)n3ccsc3n2)c1C	0	nt	nt	-5
CCOC(=O)C1=CN(Cc2ccco2)S(=O)(=O)N(C)C1c1ccc(C(F)(F)F)cc1 (stereo not drawn)	1	-6	0	-1
COCCCNC(=S)NNC(=O)c1ccccc1Br	0	-5	6	16
COCCCNC(=S)NNC(=O)c1ccccn1	-1	3	16*	2	Tn7 DDE conf=7;Tn7 DDE ctr=-4
O=C(Nc1cccnc1)c1ccc([N+](=O)[O-])cc1Cl	-5	9	16*	19	Tn7 DDE conf=0;Tn7 DDE ctr=-6
O=C(CN(Cc1cccs1)C(=O)CNS(=O)(=O)c1ccc(Cl)cc1)NCc1ccco1	0	3	15*	-14	Tn7 DDE conf=3;Tn7 DDE ctr=-2
Cc1cc2ccccc2n1CCNC(=O)C1CCCC1	21	11	3	-13
Cc1ccc(-c2csc3nc4ccc(C(=O)NCCO)cc4c(=O)n23)cc1	-3	0	0	4
CCOC(=O)[C@H]1[C@H]2COc3ccccc3[C@@H]2N2C(=O)CN(Cc3ccc(C)cc3)C(=O)[C@@]12C	8	5	20*	-2	Tn7 DDE conf=-2;Tn7 DDE ctr=-8
Clc1ccc(-n2c(SCc3cccc4ccccc34)nnc2-c2ccco2)cc1	nt	-10	14*	nt	Tn7 DDE conf=13;Tn7 DDE ctr=6
